From ChEMBL document CHEMBL4414568, “Development of Novel Irreversible Pyruvate Kinase M2 Inhibitors” (J Med Chem, 2019)
Activity calls are given as the source filed them.

How the values were obtained:
Pyruvate kinase PKM [1] = biological target: T1, Pyruvate kinase PKM (Homo sapiens, UniProt P14618); test: Inhibition of PKM2 in human PC9 cells assessed as decrease in extracellular acidification rate preincubated for 4 hrs followed by glucose/oligomycin/2-DG addition and measured after 1 hr by seahorse XFe96 analyser based assay; format: cell-based
T1 sequence (P14618 2-531 limits assumed): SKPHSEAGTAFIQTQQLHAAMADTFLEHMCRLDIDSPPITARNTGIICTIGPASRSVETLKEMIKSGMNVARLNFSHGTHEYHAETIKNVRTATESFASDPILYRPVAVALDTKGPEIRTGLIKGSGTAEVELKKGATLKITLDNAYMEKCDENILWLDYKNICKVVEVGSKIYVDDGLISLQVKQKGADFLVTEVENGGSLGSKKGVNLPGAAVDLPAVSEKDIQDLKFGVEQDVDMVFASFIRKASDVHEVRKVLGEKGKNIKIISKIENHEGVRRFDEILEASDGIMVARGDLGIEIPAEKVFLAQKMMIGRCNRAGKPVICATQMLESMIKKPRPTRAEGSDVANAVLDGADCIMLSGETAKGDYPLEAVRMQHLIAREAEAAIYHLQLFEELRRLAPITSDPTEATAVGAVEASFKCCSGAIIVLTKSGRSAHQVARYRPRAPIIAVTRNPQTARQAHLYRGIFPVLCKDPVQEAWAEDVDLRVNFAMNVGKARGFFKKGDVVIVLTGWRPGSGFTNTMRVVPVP
Procedure, shortened: (§1)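 PC-9 cells, 5 × 10^4 per well, seeded 24 h ahead, then treated with DMSO or compound at 0.25, 0.5 or 1 µM for 4 h at 37 °C. Cells held 1 h without CO2 in glycolysis medium. Seahorse glycolysis stress test with serial injections of 10 mM glucose, oligomycin and 50 mM 2-DG; ECAR and OCR recorded together. Six wells per point.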

[2] = biological target: T2, Phosphoenolpyruvate carboxykinase [GTP], mitochondrial (Homo sapiens) (UniProt Q16822); test: Binding affinity to PCKGM in human PC9 cells incubated for 1 hr by ABPP-SILAC assay; format: cell-based
T2 sequence (whole entry): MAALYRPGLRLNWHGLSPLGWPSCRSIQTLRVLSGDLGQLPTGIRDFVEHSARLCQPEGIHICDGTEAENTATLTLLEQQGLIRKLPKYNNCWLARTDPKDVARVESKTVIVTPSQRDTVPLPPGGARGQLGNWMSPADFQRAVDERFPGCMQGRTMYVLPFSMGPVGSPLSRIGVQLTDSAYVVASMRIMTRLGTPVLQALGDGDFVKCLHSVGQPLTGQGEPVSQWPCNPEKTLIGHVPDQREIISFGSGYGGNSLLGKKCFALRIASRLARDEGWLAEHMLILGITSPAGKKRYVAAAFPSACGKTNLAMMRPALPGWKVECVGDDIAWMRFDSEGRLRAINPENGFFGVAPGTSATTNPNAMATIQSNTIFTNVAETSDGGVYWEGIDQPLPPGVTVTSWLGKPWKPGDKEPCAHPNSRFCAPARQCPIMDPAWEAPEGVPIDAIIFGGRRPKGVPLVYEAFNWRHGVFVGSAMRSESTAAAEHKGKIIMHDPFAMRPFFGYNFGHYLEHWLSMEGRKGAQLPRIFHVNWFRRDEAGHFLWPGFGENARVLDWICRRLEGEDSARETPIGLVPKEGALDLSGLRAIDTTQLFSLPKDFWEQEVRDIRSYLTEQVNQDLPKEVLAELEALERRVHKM
Procedure, shortened: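 PC-9 cells passaged at least six times in SILAC DMEM with 10% dialyzed FBS plus 100 µg/mL light or 13C/15N-labeled Arg/Lys. Heavy cells got ABPP probe (1 µM) and light cells DMSO, 1 h at 37 °C. Cells mixed 1:1, sonicated, spun at 100,000g, protein normalized to 1 mg/mL. Click biotin-azide, streptavidin bead pulldown 16 h at 4 °C, SDS-PAGE, on-bead trypsin digestion, LC-MS/MS.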

PC-9 = test: Induction of basal oxygen consumption rate in human PC9 cells at 0.25 to 1 uM measured after 4 hrs in absence of glucose by seahorse XF96 flux analyser based assay; format: functional, cell-based; procedure, shortened: as §1
Pyruvate kinase PKM [3] = biological target: T1, Pyruvate kinase PKM; test: Inhibition of N-(4-(3-(3-(Methylamino)-3-oxopropyl)-5-(4'-(prop-2-yn-1-yloxy)-[1,1'-biphenyl]-4-yl)-1H-pyrazol-1-yl)phenyl)propiolamide binding to PKM2 in human PC9 cells at 1 uM preincubated for 1 hr followed by probe addition and measured after 1 hr by Western blot analysis; format: cell-based
Procedure, shortened: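 PC-9 cells pretreated with 1 µM compound or DMSO for 1 h, then alkyne probe added at 0.5, 1 or 2 µM for 1 h at 37 °C. Lysates put through Cu-catalysed click with biotin-azide, streptavidin beads 16 h at 4 °C, washes with 0.5% SDS/PBS, 10% SDS-PAGE and PKM2 Western blot.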

C#CC(=O)Nc1ccc(-n2nc(CCC(=O)NC)cc2-c2ccc(-c3ccc(C(F)(F)F)cc3)cc2)cc1
active: inhibition (Pyruvate kinase PKM [1]) Dose-dependent effect | Activity [2] | Activity (PC-9) | inhibition (Pyruvate kinase PKM [3])
